# Measured values from ChEMBL document CHEMBL5108003, “Identification of 2-hydroxybenzoic acid derivatives as selective SIRT5 inhibitors” (Eur J Med Chem, 2022).
# Molecular target: T1, NAD-dependent protein deacylase sirtuin-5, mitochondrial (Homo sapiens, UniProt Q9NXA8)
# Test: Inhibition of human SIRT5 using fluorogenic substrate preincubated for 1 hr in presence of NAD followed by substrate addition and measured after 15 to 30 mins by trypsin-coupled fluorescence plate reader analysis
# Target sequence in this assay (Q9NXA8 whole entry): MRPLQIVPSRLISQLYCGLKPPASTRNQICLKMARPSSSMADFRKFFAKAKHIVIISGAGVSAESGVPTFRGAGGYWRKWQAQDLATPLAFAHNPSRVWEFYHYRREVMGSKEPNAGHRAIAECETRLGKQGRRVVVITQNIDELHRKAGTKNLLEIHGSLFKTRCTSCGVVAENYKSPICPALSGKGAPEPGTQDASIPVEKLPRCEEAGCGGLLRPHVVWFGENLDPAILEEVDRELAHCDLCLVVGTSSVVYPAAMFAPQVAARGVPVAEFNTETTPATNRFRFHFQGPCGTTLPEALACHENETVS
row,SMILES,IC50 [µM]
1,O=C(O)c1ccc(NC(=S)Nc2nc(-c3ccc(C(F)(F)F)cc3)cs2)cc1O,24.3
2,CC(=O)Nc1ccc(-c2csc(Nc3ccc(C(=O)O)cc3)n2)cc1,201
3,CCOC(=O)c1ccc(Nc2nc(-c3ccc(NC(C)=O)cc3)cs2)cc1O,> 400
4,O=C(O)c1ccc(NC(=S)Nc2nc(-c3cccc(C(F)(F)F)c3)cs2)cc1O,26.8

# Molecular target: T1, NAD-dependent protein deacylase sirtuin-5, mitochondrial
# Test: Stabilization of human SIRT5 assessed as change in melting temperature at 100 uM by thermal shift assay
# Summary of the method: (§1)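 Recombinant wild-type SIRT5 at 0.2 mg/ml final in 20 mM Bis-Tris propane pH 7.5 with 150 mM NaCl. The dye was 0.1 mM 1,8-ANS, and compound was at 100 μM with DMSO as the vehicle reference. Wells were overlaid with silicon oil and heated continuously from 25 °C to 90 °C. Tm came from fluorescence melt curves versus the DMSO control. Each reaction was run in quadruplicate.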
# Target sequence in this assay (Q9NXA8 37-310 limits assumed): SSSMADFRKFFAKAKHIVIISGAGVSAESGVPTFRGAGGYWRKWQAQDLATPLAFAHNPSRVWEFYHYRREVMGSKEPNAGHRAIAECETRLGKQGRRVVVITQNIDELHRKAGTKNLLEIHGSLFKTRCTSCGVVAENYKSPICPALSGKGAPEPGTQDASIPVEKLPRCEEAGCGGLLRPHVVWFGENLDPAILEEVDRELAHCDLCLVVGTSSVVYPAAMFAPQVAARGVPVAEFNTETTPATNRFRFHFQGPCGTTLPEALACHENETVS
row,SMILES,ΔTm [°C]
1,O=C(O)c1ccc(NC(=S)Nc2nc(-c3ccc(C(F)(F)F)cc3)cs2)cc1O,1.2
2,COc1ccc(-c2csc(NC(=S)Nc3ccc(C(=O)O)c(O)c3)n2)cc1,0.9
3,O=C(O)c1ccc(NC(=S)Nc2nc(-c3ccc(Br)cc3)cs2)cc1O,1.2
4,Cc1ccc(-c2csc(NC(=S)Nc3ccc(C(=O)O)c(O)c3)n2)cc1,1.4
5,CNS(=O)(=O)c1cccc(-c2csc(NC(=S)Nc3ccc(C(=O)O)c(O)c3)n2)c1,0.8
6,O=C(O)c1ccc(NC(=S)Nc2nc(-c3ccc(F)c(F)c3)cs2)cc1O,1.8
7,CC(=O)Nc1cccc(-c2csc(NC(=S)Nc3ccc(C(=O)O)c(O)c3)n2)c1,1.5
8,CC(=O)Nc1ccc(-c2csc(Nc3ccc(C(=O)O)c(O)c3)n2)cc1,1.8
9,COc1cccc(-c2csc(NC(=S)Nc3ccc(C(=O)O)c(O)c3)n2)c1,0.9
10,N#Cc1ccc(-c2csc(NC(=S)Nc3ccc(C(=O)O)c(O)c3)n2)cc1F,1.8
11,O=C(O)c1ccc(NC(=S)Nc2nc(-c3ccc(O)cc3)cs2)cc1O,0.8
12,O=C(O)c1ccc(NC(=S)Nc2nc(-c3ccc(F)c(S(=O)(=O)NCc4ccccc4)c3)cs2)cc1O,1.9
13,O=C(O)c1ccc(NC(=S)Nc2nc(-c3ccc(F)cc3)cs2)cc1O,1.3
14,O=C(O)c1ccc(NC(=S)Nc2nc(-c3ccc([N+](=O)[O-])c(F)c3)cs2)cc1O,1.8
15,N#Cc1ccc(-c2csc(NC(=S)Nc3ccc(C(=O)O)c(O)c3)n2)c(F)c1,1.9
16,CC(=O)Nc1ccc(-c2csc(Nc3ccc(C(=O)O)cc3)n2)cc1,0.53
17,O=C(O)c1ccc(NC(=S)Nc2nc(-c3cccc(O)c3)cs2)cc1O,0.72

row,SMILES,ΔTm [°C]
1,O=C(O)c1ccc(NC(=S)Nc2nc(-c3ccc(Cl)cc3)cs2)cc1O,1.1
2,Cc1ccccc1-c1csc(NC(=S)Nc2ccc(C(=O)O)c(O)c2)n1,1.1
3,O=C(O)c1ccc(NC(=S)Nc2nc(-c3ccc([N+](=O)[O-])cc3F)cs2)cc1O,1.6
4,CC(=O)Nc1ccccc1-c1csc(NC(=S)Nc2ccc(C(=O)O)c(O)c2)n1,0.9
5,N#Cc1ccc(-c2csc(NC(=S)Nc3ccc(C(=O)O)c(O)c3)n2)cc1,2.1
6,O=C(O)c1ccc(NC(=S)Nc2nc(-c3ccc([N+](=O)[O-])c(S(=O)(=O)NCc4ccccc4)c3)cs2)cc1O,1.8
7,CCOC(=O)c1ccc(Nc2nc(-c3ccc(NC(C)=O)cc3)cs2)cc1O,0.12
8,O=C(O)c1ccc(NC(=S)Nc2nc(-c3ccc(F)c(S(=O)(=O)NC4CCCC4)c3)cs2)cc1O,1.3
9,O=C(O)c1ccc(NC(=S)Nc2nc(-c3cccc(F)c3)cs2)cc1O,1.22
10,O=C(O)c1ccc(NC(=S)Nc2nc(-c3ccccc3F)cs2)cc1O,1
11,CNS(=O)(=O)c1ccc(-c2csc(NC(=S)Nc3ccc(C(=O)O)c(O)c3)n2)cc1,0.9
12,O=C(O)c1ccc(NC(=S)Nc2nc(-c3ccc([N+](=O)[O-])cc3)cs2)cc1O,1.8
13,CC(=O)Nc1ccc(-c2csc(NC(=S)Nc3ccc(C(=O)O)c(O)c3)n2)cc1,2.5
14,Cc1cccc(-c2csc(NC(=S)Nc3ccc(C(=O)O)c(O)c3)n2)c1,1.2
15,O=C(O)c1ccc(NC(=S)Nc2nc(-c3cccc(C(F)(F)F)c3)cs2)cc1O,1.1
16,O=C(O)c1ccc(NC(=S)Nc2nc(-c3ccc(F)cc3F)cs2)cc1O,1.9

# Molecular target: T1, NAD-dependent protein deacylase sirtuin-5, mitochondrial
# Test: Stabilization of wild type human SIRT5 assessed as melting temperature at 100 uM by thermal shift assay
# Summary of the method: as §1
# Target sequence in this assay (Q9NXA8 37-310 limits assumed): as above
row,SMILES,Tm [°C]
1,CC(=O)Nc1ccc(-c2csc(Nc3ccc(C(=O)O)c(O)c3)n2)cc1,52.8
2,Cc1ccc(C(=O)Nc2ccc(S(=O)(=O)O)c3cc(S(=O)(=O)O)cc(S(=O)(=O)O)c23)cc1NC(=O)c1cccc(NC(=O)Nc2cccc(C(=O)Nc3cc(C(=O)Nc4ccc(S(=O)(=O)O)c5cc(S(=O)(=O)O)cc(S(=O)(=O)O)c45)ccc3C)c2)c1,51
